Measured values from ChEMBL document CHEMBL1121837, “Synthesis and antischistosomal activity of certain pyrazolo[1,5-a]pyrimidines” (1981).

These molecules were tested on Schistosoma mansoni (assay: In vitro antischistosomal activity, minimum active concentration to cause severe damage or death of worms at 96 hr against Schistosoma mansoni).
Type: functional
Summary of the method: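 Adult S. mansoni pairs (Puerto Rican strain, 46-day infection, recovered from mice) incubated at 37 °C, 2.0 mL medium per pair, in serumless medium with 50 µg/mL gentamycin sulfate. Compound dissolved in DMSO, final DMSO ≤1%. Worms examined by inverted microscope at intervals up to 96 h, when the final reading was taken.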

| Structure (SMILES) | MAC [µg/mL] |
| --- | --- |
| CCCn1ccc(=S)n2nc(-c3ccccc3)cc12 | 10 |
| CCn1ccc(=O)n2nccc12 | >100 |
| Cc1cc(O)n2nc(-c3ccccc3)cc2n1 | 100 |
| Oc1cc(-c2ccccc2)nc2cc(-c3ccccc3)nn12 | >100 |
| O=c1cc(-c2ccccc2)[nH]c2cc(-c3cccc(Cl)c3)nn12 | >100 |
| Cc1cc(=S)n2nccc2n1C | >100 |
| Cc1cccc(-c2cnn3c(O)cc(-c4ccccc4)nc23)c1 | 1 |
| Oc1ccnc2cc(-c3ccccc3)nn12 | >100 |
| Oc1cc(-c2ccccc2)nc2c(-c3ccccc3)cnn12 | 10 |
| Sc1cc(-c2ccccc2)nc2cc(-c3ccccc3)nn12 | 1 |
| Cc1cc(S)n2ncc(-c3ccc(Cl)cc3)c2n1 | 100 |
| CCOC(=O)c1cnn2c(O)cc(-c3ccccc3)nc12 | >100 |
| Cc1cc(S)n2ncc(-c3ccccc3)c2n1 | 1 |
| Cc1cccc(-c2cnn3c(S)ccnc23)c1 | 0.32 |
| Sc1ccnc2cc(-c3ccccc3)nn12 | 1 |
| Cc1cccc(-c2cnn3c(O)ccnc23)c1 | 100 |
| CCn1ccc(=S)n2nccc12 | 100 |
| Cc1cccc(-c2cnn3c(S)cc(C)nc23)c1 | 100 |
| Cn1ccc(=O)n2nccc12 | >100 |
| Cc1cc(S)n2nc(-c3ccccc3)cc2n1 | 1 |

| Structure (SMILES) | MAC [µg/mL] |
| --- | --- |
| Oc1cc(-c2ccccc2)nc2ccnn12 | >100 |
| Cn1ccc(=O)n2nc(-c3ccccc3)cc12 | >100 |
| CCOC(=O)c1cnn2c(S)cc(C)nc12 | 10 |
| CCCn1ccc(=O)n2nc(-c3ccccc3)cc12 | 100 |
| Cn1c(-c2ccccc2)cc(=O)n2nc(-c3ccccc3)cc12 | 100 |
| Cc1cccc(-c2cnn3c(O)cc(C)nc23)c1 | 100 |
| Cc1cc(=O)n2nccc2n1C | 100 |
| COc1cc(-c2cc3nc(C)cc(O)n3n2)cc(OC)c1OC | >100 |
| Sc1ccnc2ccnn12 | 1 |
| COc1cc(-c2cc3nc(C)cc(S)n3n2)cc(OC)c1OC | 1 |
| Cc1cc(O)n2ncc(-c3ccccc3)c2n1 | 100 |
| Oc1ccnc2c(-c3ccccc3)cnn12 | 100 |
| Cc1cc(S)n2nccc2n1 | 3.2 |
| Sc1cc(-c2ccccc2)nc2ccnn12 | 1 |
| COc1cc(-c2cc3nc(-c4ccccc4)cc(O)n3n2)cc(OC)c1OC | >100 |
| Cc1cc(O)n2nc(-c3cccc(Cl)c3)cc2n1 | >100 |
| Cn1ccc(=S)n2nccc12 | >100 |
| Sc1ccnc2c(-c3ccccc3)cnn12 | 1 |
| Cn1ccc(=S)n2nc(-c3ccccc3)cc12 | 10 |
| Oc1cc(-c2ccccc2)nc2c(-c3ccc(Cl)cc3)cnn12 | 100 |
